ChEMBL document CHEMBL1133472, “Synthesis and evaluation of N,N-dialkyl enkephalin-based affinity labels for delta opioid receptors” (J Med Chem, 2000)
Square brackets hold non-standard residues; d marks the D form. Peptide text beside a SMILES is read from it. * marks the point of attachment. ξ: configuration not given here. Tyr(Nα,Nα-Bn2) = O=C([C@H](Cc1ccc(O)cc1)N(Cc1ccccc1)Cc1ccccc1)*; Tyr(Nα,Nα-allyl2) = C=CCN(CC=C)[C@@H](Cc1ccc(O)cc1)C(=O)*; X1 = O=C(C(Cc1ccc(O)cc1)N(Cc1ccccc1)Cc1ccccc1)*; Phe(4-NH2) = Nc1ccc(C[C@H](N)C(=O)O)cc1; Aib = CC(C)(N)C(=O)O; BrAc = O=C(CBr)*; ξA = CC(N)C(=O)O

Columns and labels:
[1] = molecular target: Delta-type opioid receptor (Mus musculus, UniProt P32300); assay: Binding affinity was measured in cloned Opioid receptor delta 1 expressed in CHO cells using [3H]- DPDPE as radioligand.; assay type: cell-based
Chain of Delta-type opioid receptor (P32300 whole entry): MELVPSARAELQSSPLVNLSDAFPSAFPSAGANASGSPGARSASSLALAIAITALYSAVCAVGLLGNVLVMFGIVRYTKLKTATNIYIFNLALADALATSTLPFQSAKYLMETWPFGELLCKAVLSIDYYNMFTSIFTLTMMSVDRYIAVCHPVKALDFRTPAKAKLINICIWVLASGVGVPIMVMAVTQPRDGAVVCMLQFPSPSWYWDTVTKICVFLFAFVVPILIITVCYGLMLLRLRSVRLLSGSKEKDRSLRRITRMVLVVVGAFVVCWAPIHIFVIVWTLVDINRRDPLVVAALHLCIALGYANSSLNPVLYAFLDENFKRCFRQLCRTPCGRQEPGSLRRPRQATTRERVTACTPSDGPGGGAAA
Method in brief: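 Mouse δ receptor stably expressed in CHO cells; washed membranes (100 µg protein) incubated 90 min at 22 °C in 50 mM Tris pH 7.4 with 3 mM Mg2+ and peptidase inhibitors (bestatin, captopril, L-leucyl-L-leucine). [3H]DPDPE at 0.5-0.8 nM; nonspecific binding with 10 µM DPDPE. Filtration on PEI-soaked GF/B, scintillation counting.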

Mu-type opioid receptor = Mu-type opioid receptor (Rattus norvegicus, UniProt P33535); assay: Binding affinity was measured in cloned Opioid receptor mu 1 expressed in CHO cells using [3H]- DAMGO as radioligand.; assay type: cell-based
Chain of Mu-type opioid receptor (P33535 whole entry, looked up): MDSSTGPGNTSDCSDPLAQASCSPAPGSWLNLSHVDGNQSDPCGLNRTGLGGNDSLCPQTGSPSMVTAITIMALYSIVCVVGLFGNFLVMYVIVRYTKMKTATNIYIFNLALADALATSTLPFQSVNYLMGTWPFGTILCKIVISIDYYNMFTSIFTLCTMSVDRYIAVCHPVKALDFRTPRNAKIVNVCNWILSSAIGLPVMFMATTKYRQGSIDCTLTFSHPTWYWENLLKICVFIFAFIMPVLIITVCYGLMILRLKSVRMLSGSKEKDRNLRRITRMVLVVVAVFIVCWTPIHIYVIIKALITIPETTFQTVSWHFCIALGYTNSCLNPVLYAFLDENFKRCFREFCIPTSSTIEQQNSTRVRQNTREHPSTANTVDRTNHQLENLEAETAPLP
Method in brief: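 Rat µ receptor stably expressed in CHO cells; membranes (100 µg protein) incubated 90 min at 22 °C in 50 mM Tris pH 7.4 with 3 mM Mg2+ and bestatin, captopril, L-leucyl-L-leucine. [3H]DAMGO at 0.5-0.8 nM; nonspecific binding with 10 µM DAMGO. Filtration on PEI-presoaked GF/B filters, scintillation counting.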

[2] = tested on: mu (Rattus norvegicus) & delta (Mus musculus) opioid receptors; assay: Ratio of IC50 against mu opioid receptor to that of delta opioid receptor

Compound	IC50 [1] [nM]	IC50 (Mu-type opioid receptor) [nM]	Ratio [2]
CC(C)C[C@H](NC(=O)[C@H](Cc1ccc(N=C=S)cc1)NC(=O)CNC(=O)CNC(=O)[C@H](Cc1ccc(O)cc1)N(Cc1ccccc1)Cc1ccccc1)C(=O)O	34.9	1900	54
CC(C)C[C@H](NC(=O)[C@H](Cc1ccc(NCCl)cc1)NC(=O)CNC(=O)CNC(=O)[C@H](Cc1ccc(O)cc1)N(Cc1ccccc1)Cc1ccccc1)C(=O)O	145	19000	131
C=CCN(CC=C)[C@@H](Cc1ccc(O)cc1)C(=O)NC(C)(C)C(=O)NC(C)(C)C(=O)N[C@@H](Cc1ccccc1)C(=O)N[C@@H](CC(C)C)C(=O)O (HELM PEPTIDE1{[C=CCN(CC=C)[C@@H](Cc1ccc(O)cc1)C(=O)[*:2]].[Aib].[Aib].F.L}$$$$V2.0)	703	18900	27
CC(C)C[C@H](NC(=O)[C@H](Cc1ccccc1)NC(=O)CNC(=O)CNC(=O)[C@H](Cc1ccc(O)cc1)N(Cc1ccccc1)Cc1ccccc1)C(=O)O (HELM PEPTIDE1{[O=C([C@H](Cc1ccc(O)cc1)N(Cc1ccccc1)Cc1ccccc1)[*:2]].G.G.F.L}$$$$V2.0)	78.2	1600	20
CC(C)C[C@H](NC(=O)[C@H](Cc1ccc(NC(=O)CBr)cc1)NC(=O)CNC(=O)CNC(=O)C(Cc1ccc(O)cc1)N(Cc1ccccc1)Cc1ccccc1)C(=O)O (stereo partly drawn) (X1-GG[Phe(4-NH2)](BrAc)L-OH)	–	–	61
CC(C)C[C@H](NC(=O)[C@H](Cc1ccc(NC(=O)CBr)cc1)NC(=O)CNC(=O)CNC(=O)[C@H](Cc1ccc(O)cc1)N(Cc1ccccc1)Cc1ccccc1)C(=O)O ({Tyr(Nα,Nα-Bn2)}-GG[Phe(4-NH2)](BrAc)L-OH)	149	9100	–
C=CCN(CC=C)[C@@H](Cc1ccc(O)cc1)C(=O)NC(C)(C)C(=O)NC(C)C(=O)N[C@@H](Cc1ccc(N)cc1)C(=O)N[C@@H](CC(C)C)C(=O)O (stereo partly drawn) ({Tyr(Nα,Nα-allyl2)}-[Aib][ξA][Phe(4-NH2)]L-OH)	1390	87700	63
C=CCN(CC=C)[C@@H](Cc1ccc(O)cc1)C(=O)NC(C)C(=O)NC(C)C(=O)N[C@@H](Cc1ccc(NC(=O)CBr)cc1)C(=O)N[C@@H](CC(C)C)C(=O)O (stereo partly drawn) ({Tyr(Nα,Nα-allyl2)}-[ξA][ξA][Phe(4-NH2)](BrAc)L-OH)	392	> 10000	–
